ChEMBL document CHEMBL3414528, “Novel naftopidil-related derivatives and their biological effects as alpha1-adrenoceptors antagonists and antiproliferative agents” (Eur J Med Chem, 2015)

Target: T1, Alpha-1A adrenergic receptor (Rattus norvegicus, UniProt P43140)
T1 sequence (P43140 whole entry): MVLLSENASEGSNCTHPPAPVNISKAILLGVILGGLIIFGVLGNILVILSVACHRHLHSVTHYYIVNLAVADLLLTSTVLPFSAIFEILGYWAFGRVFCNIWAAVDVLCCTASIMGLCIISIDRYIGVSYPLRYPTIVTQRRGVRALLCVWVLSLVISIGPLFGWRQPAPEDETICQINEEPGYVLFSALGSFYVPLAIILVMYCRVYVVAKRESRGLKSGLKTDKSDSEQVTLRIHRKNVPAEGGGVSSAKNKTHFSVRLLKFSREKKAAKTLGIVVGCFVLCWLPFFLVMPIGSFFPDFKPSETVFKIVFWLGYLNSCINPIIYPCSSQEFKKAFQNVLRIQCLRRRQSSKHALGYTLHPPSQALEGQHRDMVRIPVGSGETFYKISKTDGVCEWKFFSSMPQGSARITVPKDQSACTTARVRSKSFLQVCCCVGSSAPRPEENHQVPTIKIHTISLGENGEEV
Experiment: Antagonist activity at Sprague-Dawley rat prostatic vas deferens adrenergic alpha-1A receptor after 20 mins
Details: read-out: pA2 (converted)
Outline: (§1)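 Isolated rat tissues (prostatic vas deferens, spleen, thoracic aorta) contracted with cumulative norepinephrine; concentration-response curves recorded in presence of increasing antagonist concentrations, antagonism read as rightward curve shift. Mean ± SEM of five to eight separate experiments.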
`COc1ccccc1N1CCN(CCCNC(=O)c2cc3ccc(Br)cc3[nH]2)CC1` showed a Kb of 69.2 nM.
Work on `COc1ccccc1N1CCN(CCCNC(=O)CCCc2c[nH]c3ccccc23)CC1` yielded a Kb of 12.6 nM.
With `COc1ccccc1N1CCN(CCCNC(=O)c2ccc3[nH]ccc3c2)CC1` the Kb was 26.3 nM.
`COc1ccccc1N1CCN(CCCNC(=O)CCc2c[nH]c3ccccc23)CC1` showed a Kb of 195 nM.
For `COc1ccccc1N1CCN(CCCNC(=O)c2cc3cc(Cl)ccc3[nH]2)CC1`, the Kb was 47.9 nM.
In the case of `COc1ccccc1N1CCN(CCCNC(=O)c2cn(C)c3ccccc23)CC1`, the Kb is reported as 52.5 nM.

Target: T2, Alpha-1B adrenergic receptor (Rattus norvegicus, UniProt P15823)
T2 sequence (P15823 whole entry): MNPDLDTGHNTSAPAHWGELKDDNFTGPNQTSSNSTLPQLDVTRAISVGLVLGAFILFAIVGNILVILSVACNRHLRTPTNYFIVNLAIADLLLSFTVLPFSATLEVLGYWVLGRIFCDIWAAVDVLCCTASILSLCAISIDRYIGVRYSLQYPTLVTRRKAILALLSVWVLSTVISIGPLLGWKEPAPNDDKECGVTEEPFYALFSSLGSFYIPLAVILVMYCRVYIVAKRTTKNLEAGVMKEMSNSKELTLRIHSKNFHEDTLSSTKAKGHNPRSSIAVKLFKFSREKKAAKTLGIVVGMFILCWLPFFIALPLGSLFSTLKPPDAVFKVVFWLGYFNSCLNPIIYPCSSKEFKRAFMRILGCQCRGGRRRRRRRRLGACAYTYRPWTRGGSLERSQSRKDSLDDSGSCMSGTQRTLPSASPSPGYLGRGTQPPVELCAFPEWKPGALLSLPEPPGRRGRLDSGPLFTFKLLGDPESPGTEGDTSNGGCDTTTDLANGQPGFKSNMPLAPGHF
Experiment: Antagonist activity at Sprague-Dawley rat spleen adrenergic alpha-1B receptor after 20 mins
Details: read-out: pA2 (converted)
Outline: as §1
Work on `COc1ccccc1N1CCN(CCCNC(=O)c2cc3ccc(Br)cc3[nH]2)CC1` yielded a Kb of 209 nM.
`COc1ccccc1N1CCN(CCCNC(=O)CCCc2c[nH]c3ccccc23)CC1` gave a Kb of 95.5 nM.
Work on `COc1ccccc1N1CCN(CCCNC(=O)c2ccc3[nH]ccc3c2)CC1` yielded a Kb of 123 nM.
`COc1ccccc1N1CCN(CCCNC(=O)CCc2c[nH]c3ccccc23)CC1` showed a Kb of 219 nM.
Molecule `COc1ccccc1N1CCN(CCCNC(=O)c2cc3cc(Cl)ccc3[nH]2)CC1` has a Kb of 257 nM.
`COc1ccccc1N1CCN(CCCNC(=O)c2cn(C)c3ccccc23)CC1` gave a Kb of 166 nM.

Target: T3, Alpha-1D adrenergic receptor (Rattus norvegicus, UniProt P23944)
T3 sequence (P23944 whole entry): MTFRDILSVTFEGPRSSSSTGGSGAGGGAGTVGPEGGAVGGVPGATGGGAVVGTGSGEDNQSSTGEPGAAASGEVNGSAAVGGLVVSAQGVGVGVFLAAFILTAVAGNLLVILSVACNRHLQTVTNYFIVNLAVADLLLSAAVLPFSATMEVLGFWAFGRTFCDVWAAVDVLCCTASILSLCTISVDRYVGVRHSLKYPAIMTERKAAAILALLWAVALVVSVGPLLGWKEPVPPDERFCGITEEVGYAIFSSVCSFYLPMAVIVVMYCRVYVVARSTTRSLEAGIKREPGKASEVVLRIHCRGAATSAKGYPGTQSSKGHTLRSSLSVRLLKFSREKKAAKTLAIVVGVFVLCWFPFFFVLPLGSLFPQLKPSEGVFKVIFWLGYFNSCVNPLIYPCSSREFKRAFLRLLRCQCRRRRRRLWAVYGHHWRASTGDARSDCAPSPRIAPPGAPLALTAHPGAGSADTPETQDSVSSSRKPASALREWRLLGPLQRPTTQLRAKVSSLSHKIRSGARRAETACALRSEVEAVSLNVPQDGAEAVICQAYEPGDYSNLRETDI
Experiment: Antagonist activity at Sprague-Dawley rat thoracic aorta adrenergic alpha-1D receptor after 20 mins
Details: read-out: pA2 (converted)
Outline: as §1
Molecule `COc1ccccc1N1CCN(CCCNC(=O)c2cc3ccc(Br)cc3[nH]2)CC1` has a Kb of 15.1 nM.
`COc1ccccc1N1CCN(CCCNC(=O)CCCc2c[nH]c3ccccc23)CC1` showed a Kb of 5.13 nM.
`COc1ccccc1N1CCN(CCCNC(=O)c2ccc3[nH]ccc3c2)CC1` gave a Kb of 11.7 nM.
With `COc1ccccc1N1CCN(CCCNC(=O)CCc2c[nH]c3ccccc23)CC1` the Kb was 34.7 nM.
`COc1ccccc1N1CCN(CCCNC(=O)c2cc3cc(Cl)ccc3[nH]2)CC1` showed a Kb of 19.5 nM.
With `COc1ccccc1N1CCN(CCCNC(=O)c2cn(C)c3ccccc23)CC1` the Kb was 5.5 nM.

Species: Rattus norvegicus
Experiment: Selectivity ratio for Sprague-Dawley rat thoracic aorta adrenergic alpha-1D receptor to Sprague-Dawley rat spleen adrenergic alpha-1B receptor
Type: tissue-based
Details: not given
In the case of `COc1ccccc1N1CCN(CCCNC(=O)c2cc3ccc(Br)cc3[nH]2)CC1`, the Ratio is reported as 13.8.
`COc1ccccc1N1CCN(CCCNC(=O)CCCc2c[nH]c3ccccc23)CC1` showed a Ratio of 18.6.
`COc1ccccc1N1CCN(CCCNC(=O)c2ccc3[nH]ccc3c2)CC1` showed a Ratio of 10.5.
In the case of `COc1ccccc1N1CCN(CCCNC(=O)CCc2c[nH]c3ccccc23)CC1`, the Ratio is reported as 6.3.
`COc1ccccc1N1CCN(CCCNC(=O)c2cc3cc(Cl)ccc3[nH]2)CC1` gave a Ratio of 13.2.
Molecule `COc1ccccc1N1CCN(CCCNC(=O)c2cn(C)c3ccccc23)CC1` has a Ratio of 30.2.

Test system: not listed separately
Experiment: Cytotoxicity against human PC3 cells after 48 hrs by WST-8 assay
Type: functional, cell-based
Details: PC-3, 48 h
With `COc1ccccc1N1CCN(CCCNC(=O)c2cc3ccc(Br)cc3[nH]2)CC1` the IC50 was 31200 nM.
With `COc1ccccc1N1CCN(CCCNC(=O)CCCc2c[nH]c3ccccc23)CC1` the IC50 was greater than 100000 nM.
With `COc1ccccc1N1CCN(CCCNC(=O)c2cc3cc(Cl)ccc3[nH]2)CC1` the IC50 was 36900 nM.

Test system: DU-145
Experiment: Cytotoxicity against human DU145 cells after 48 hrs by WST-8 assay
Type: functional, cell-based
Details: DU-145, 48 h
Work on `COc1ccccc1N1CCN(CCCNC(=O)c2cc3ccc(Br)cc3[nH]2)CC1` yielded an IC50 of 39300 nM.
`COc1ccccc1N1CCN(CCCNC(=O)CCCc2c[nH]c3ccccc23)CC1` gave an IC50 greater than 100000 nM.
With `COc1ccccc1N1CCN(CCCNC(=O)c2cc3cc(Cl)ccc3[nH]2)CC1` the IC50 was 47000 nM.

Test system: LNCaP
Experiment: Cytotoxicity against human LNCAP cells after 48 hrs by WST-8 assay
Type: functional, cell-based
Details: not given
`COc1ccccc1N1CCN(CCCNC(=O)c2cc3ccc(Br)cc3[nH]2)CC1` gave an IC50 of 26700 nM.
In the case of `COc1ccccc1N1CCN(CCCNC(=O)CCCc2c[nH]c3ccccc23)CC1`, the IC50 is reported as 52300 nM.
For `COc1ccccc1N1CCN(CCCNC(=O)c2cc3cc(Cl)ccc3[nH]2)CC1`, the IC50 was 28400 nM.

Species: Rattus norvegicus
Experiment: Selectivity ratio for Sprague-Dawley rat prostatic vas deferens adrenergic alpha-1A receptor to Sprague-Dawley rat spleen adrenergic alpha-1B receptor
Details: not given
`COc1ccccc1N1CCN(CCCNC(=O)c2cc3ccc(Br)cc3[nH]2)CC1` gave a Ratio of 3.
`COc1ccccc1N1CCN(CCCNC(=O)CCCc2c[nH]c3ccccc23)CC1` gave a Ratio of 7.6.
In the case of `COc1ccccc1N1CCN(CCCNC(=O)c2ccc3[nH]ccc3c2)CC1`, the Ratio is reported as 4.7.
For `COc1ccccc1N1CCN(CCCNC(=O)CCc2c[nH]c3ccccc23)CC1`, the Ratio was 1.1.
Molecule `COc1ccccc1N1CCN(CCCNC(=O)c2cc3cc(Cl)ccc3[nH]2)CC1` has a Ratio of 5.4.
In the case of `COc1ccccc1N1CCN(CCCNC(=O)c2cn(C)c3ccccc23)CC1`, the Ratio is reported as 3.2.

Species: Rattus norvegicus
Experiment: Selectivity ratio for Sprague-Dawley rat thoracic aorta adrenergic alpha-1D receptor to Sprague-Dawley rat prostatic vas deferens adrenergic alpha-1A receptor
Details: not given
`COc1ccccc1N1CCN(CCCNC(=O)c2cc3ccc(Br)cc3[nH]2)CC1` gave a Ratio of 4.6.
In the case of `COc1ccccc1N1CCN(CCCNC(=O)CCCc2c[nH]c3ccccc23)CC1`, the Ratio is reported as 2.5.
In the case of `COc1ccccc1N1CCN(CCCNC(=O)c2ccc3[nH]ccc3c2)CC1`, the Ratio is reported as 2.2.
With `COc1ccccc1N1CCN(CCCNC(=O)CCc2c[nH]c3ccccc23)CC1` the Ratio was 5.6.
With `COc1ccccc1N1CCN(CCCNC(=O)c2cc3cc(Cl)ccc3[nH]2)CC1` the Ratio was 2.5.
`COc1ccccc1N1CCN(CCCNC(=O)c2cn(C)c3ccccc23)CC1` gave a Ratio of 9.6.
